In ChEMBL document CHEMBL1132994, “Synthesis and anticonvulsant and neurotoxic properties of substituted N-phenyl derivatives of the phthalimide pharmacophore” (J Med Chem, 2000):
Calls of active or inactive are those of the source. No cut-off for these calls is given here.

Legend:
Mus musculus [1] = assay: Neurotoxicity by rotarod test after intraperitoneal administration at a concentration of 300 mg/kg after 30 minutes; Inactive; type: functional, organism-based; parameters: dose 300 mg/kg
Mus musculus [2] = assay: Anticonvulsant activity in mice through seizures induced by sc pentylenetetrazole (intraperitoneal administration at a concentration of 300 mg/kg after 4 hours; active; type: functional, organism-based; parameters: dose 300 mg/kg
Mus musculus [3] = assay: Anticonvulsant activity in mice through seizures induced by maximal electroshock (MES) tests after ip administration at a concentration of 100 mg/kg after 30 min; active; type: functional, organism-based; parameters: dose 100 mg/kg
Mus musculus [4] = assay: Anticonvulsant activity in mice through seizures induced by maximal electroshock (MES) tests after ip administration at a concentration of 300 mg/kg after 4 hours; Inactive; type: functional, organism-based; parameters: dose 300 mg/kg
Mus musculus [5] = assay: Neurotoxicity determined by rotarod test after intraperitoneal administration at a concentration of 300 mg/kg after 4 hours; Inactive; type: functional, organism-based; parameters: dose 300 mg/kg
Mus musculus [6] = assay: Anticonvulsant activity in mice through seizures induced by subcutaneous pentylenetetrazole (scPTZ) tests after ip administration at a concentration of 300 mg/kg after 30 min; active; type: functional, organism-based; parameters: dose 300 mg/kg
Mus musculus [7] = assay: Anticonvulsant activity in mice through seizures induced by maximal electroshock (MES) tests after ip administration at a concentration of 300 mg/kg after 4 hours; Active; type: functional, organism-based; parameters: dose 300 mg/kg
Mus musculus [8] = assay: Anticonvulsant activity in mice through seizures induced by maximal electroshock (MES) tests after ip administration at a concentration of 100 mg/kg after 30 min; Inactive; type: functional, organism-based; parameters: dose 100 mg/kg
Mus musculus [9] = assay: Anticonvulsant activity in mice through seizures induced by subcutaneous pentylenetetrazole (scPTZ) tests after ip administration at a concentration of 300 mg/kg after 30 min; Inactive; type: functional, organism-based; parameters: dose 300 mg/kg
Mus musculus [10] = assay: Anticonvulsant activity in mice through seizures induced by sc pentylenetetrazole (intraperitoneal administration at a concentration of 300 mg/kg after 4 hours; Inactive; type: functional, organism-based; parameters: dose 300 mg/kg
Mus musculus [11] = assay: Anticonvulsant activity in mice through seizures induced by sc pentylenetetrazole (intraperitoneal administration at a concentration of 300 mg/kg after 30 min; Inactive; type: functional, organism-based; parameters: dose 300 mg/kg
Mus musculus [12] = assay: Anticonvulsant activity in mice through seizures induced by maximal electroshock (MES) tests after ip administration at a concentration of 100 mg/kg after 30 min; Active; type: functional, organism-based; parameters: dose 100 mg/kg
Mus musculus [13] = assay: Anticonvulsant activity in mice through seizures induced by subcutaneous pentylenetetrazole (scPTZ) tests after ip administration at a concentration of 300 mg/kg after 4 hours; Inactive; type: functional, organism-based; parameters: dose 300 mg/kg
Rattus norvegicus [14] = assay: Anticonvulsant activity was measured in rats through seizures induced by maximal electroshock (MES) tests by oral administration of drug after 15 minutes; No activity; type: functional, organism-based
Summary of the method: (§1)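 Rats given a single oral dose of 30 or 50 mg/kg, depending on compound; MES protection scored at 15, 30, 60, 120 and 240 min. Activity graded by fraction of animals protected (0-25%, 25-50%, 50-75%, 75-100%); neurotoxicity monitored at the same time points.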

Rattus norvegicus [15] = assay: Anticonvulsant activity was measured in rats through seizures induced by maximal electroshock (MES) tests by oral administration of drug after 2 hours.; type: functional; summary of the method: as §1
Rattus norvegicus [16] = assay: Toxicity screening in rats dosed orally with the compound; No toxicity; type: organism-based; conditions: in vivo, po
Rattus norvegicus [17] = assay: Effective dose required to assure anticonvulsant protection in 50% of rats dosed orally by scPTZ test.; type: functional; conditions: po
Summary of the method: (§2)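 Rats dosed orally; ED50 is the dose giving anticonvulsant protection in 50% of animals in the MES or scPtz test. TD50 is the minimal neurotoxic dose in 50% of animals. Time to peak effect was also determined.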

Mus musculus [18] = assay: Neurotoxicity by rotarod test after intraperitoneal administration at a concentration of 300 mg/kg after 30 minutes; Active; type: functional, organism-based; parameters: dose 300 mg/kg
Rattus norvegicus [19] = assay: Anticonvulsant activity was measured in rats through seizures induced by maximal electroshock (MES) tests by oral administration of drug after 1 hour.; type: functional; summary of the method: as §1
[20] = dose eliciting minimal neurological toxicity in 50% of animals.; type: organism-based; conditions: rat, in vivo
Rattus norvegicus [21] = assay: Effective dose required to assure anticonvulsant protection in 50% of rats dosed orally by MES test.; type: functional; conditions: po; summary of the method: as §2
Rattus norvegicus [22] = assay: Anticonvulsant activity was measured in rats through seizures induced by maximal electroshock (MES) tests by oral administration of drug after 4 hours.; type: functional; summary of the method: as §1
Rattus norvegicus [23] = assay: Anticonvulsant activity was measured in rats through seizures induced by maximal electroshock (MES) tests by oral administration of drug after 30 minutes.; type: functional; summary of the method: as §1
Mus musculus [24] = assay: Anticonvulsant activity in mice through seizures induced by scpentylenetetrazol (intraperitoneal administration at a concentration of 300 mg/kg after 4 hours; Inactive; type: functional, organism-based; parameters: dose 300 mg/kg
Rattus norvegicus [25] = assay: Anticonvulsant activity was measured in rats through seizures induced by maximal electroshock (MES) tests by oral administration of drug after 15 minutes.; type: functional; summary of the method: as §1
Mus musculus [26] = assay: Neurotoxicity by rotarod test after intraperitoneal administration at a concentration of 300 mg/kg after 4 hours.; Inactive; type: functional, organism-based; parameters: dose 300 mg/kg
Mus musculus [27] = assay: Neurotoxicity by rotarod test after intraperitoneal administration at a concentration of 300 mg/kg after 30 minutes.; active; type: functional, organism-based; parameters: dose 300 mg/kg

Structure (SMILES)	Activity (Mus musculus [1])	Activity (Mus musculus [3])	Activity (Mus musculus [4])	Activity (Mus musculus [5])	Activity (Mus musculus [8])	Activity (Mus musculus [9])	Activity (Mus musculus [10])	Activity (Mus musculus [11])	Activity (Mus musculus [13])	also measured
COc1ccc(N2C(=O)c3ccccc3C2=O)c(C)c1	inactive	Active	inactive	inactive	–	–	–	–	–	Activity (Mus musculus [2]): Active; Activity (Mus musculus [6]): Active
Cc1cc([N+](=O)[O-])ccc1N1C(=O)c2ccccc2C1=O	inactive	–	–	inactive	inactive	inactive	inactive	–	–	Activity (Mus musculus [7]): Active
Cc1c(N)cccc1N1C(=O)CCC1=O	inactive	Active	inactive	inactive	–	–	inactive	inactive	–	–
Cc1ccc(N)cc1N1C(=O)c2ccccc2C1=O	inactive	–	inactive	inactive	–	–	–	inactive	inactive	Activity (Mus musculus [12]): Active
Cc1cccc(N)c1N1C(=O)c2ccccc2C1=O	–	–	–	inactive	–	inactive	–	–	inactive	Activity in animals (Rattus norvegicus [14]): No activity; Activity (Mus musculus [7]): Active; Activity in animals (Rattus norvegicus [15]): 25%; Toxicity (Rattus norvegicus [16]): No toxicity; ED50 (Rattus norvegicus [17]): > 250 mg/kg; Activity (Mus musculus [18]): Active; Activity in animals (Rattus norvegicus [19]): 75%; TD50 [20]: > 500 mg/kg; ED50 (Rattus norvegicus [21]): 28.3 mg/kg; Activity (Mus musculus [12]): Active; Activity in animals (Rattus norvegicus [22]): 25%
Cc1c(C(=O)O)cccc1N1C(=O)c2ccccc2C1=O	inactive	–	inactive	inactive	inactive	inactive	–	–	inactive	–
Cc1c(N2C(=O)c3ccccc3C2=O)cccc1[N+](=O)[O-]	inactive	–	inactive	inactive	inactive	–	inactive	inactive	–	–
Cc1cccc(C)c1N1C(=O)c2ccccc2C1=O	inactive	Active	inactive	inactive	–	–	–	inactive	–	Activity in animals (Rattus norvegicus [15]): 25%; Toxicity (Rattus norvegicus [16]): No toxicity; Activity in animals (Rattus norvegicus [23]): 50%; Activity (Mus musculus [24]): inactive; Activity in animals (Rattus norvegicus [25]): 50%; Activity in animals (Rattus norvegicus [22]): 50%
COC(=O)c1ccccc1N1C(=O)c2ccccc2C1=O	–	–	inactive	–	–	–	inactive	inactive	–	Activity (Mus musculus [26]): inactive; Activity (Mus musculus [27]): Active
